Columns and labels:
[1] = melting temperature; fluorescence melt of hairpins on a sequencing array, two-state fit, raised by 9.35 °C to match UV melts; conditions: sodium 0.088 M
How it was run: (§1)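 Melting temperature and folding enthalpy were derived from bootstrapped two-state fits. The fitted temperatures were raised by 9.35 °C to agree with UV melts, and four replicates were combined by inverse variance. The underlying data were Cy3 fluorescence images of library hairpins, with annealed Cy3 and quencher oligos, on a sequenced MiSeq flow cell in 50 mM Na-HEPES pH 8.0, 25 mM NaCl, taken in 2.5 °C steps up to 60 °C, normalised to pre-quench Cy3 and to control constructs.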

[2] = folding enthalpy; higher = less favourable; fluorescence melt of hairpins on a sequencing array, two-state fit; conditions: sodium 0.088 M
How it was run: as §1

Sequence | Tm [1] [°C] | folding enthalpy [2] [kcal/mol]
GTTCATGGAAACACGAAC ((((.((....)).)))) | 34.4 | -28.4
GTTCATGGAAACGTGAAC (((((.(....).))))) | 46.4 | -40.6
GTTCCACGAAAGTGAAAC (((.(((....))).))) | 43.4 | -25.2
GTTCCCGAAAGGGAAAAC ((((((....)))..))) | 41 | -10.8
GTTCCCGAAAGGGAGAAC ((((((....)))..))) | 38 | -10.3
GTTCCCGAAAGGGGCAAC ((((((....)))..))) | 30.2 | -9.18
GTTCCCGAAAGGGTCAAC ((((((....)))..))) | 26.9 | -9.41
GTTCCCGAAAGGGTTAAC ((((((....)))..))) | 30.1 | -8.45
GTTCCCGGAAACGGGAGC (.(((((....))))).) | 54.2 | -26
GTTCCGCGAAAGCGAAAC (((.(((....))).))) | 53.9 | -23.6
GTTCCGGAAACGGAAC ((((((....)))))) | 66.3 | -32.4
GTTCCGGGAAACCGAAAC (((.(((....))).))) | 38.5 | -25
GTTCCGGGAAACTGGAAC (((((.(....).))))) | 52.5 | -39.6
GTTCCTGAAAAGGAAC ((((((....)))))) | 57.1 | -31.4
GTTCCTGGAAACAGGAGC (.(((((....))))).) | 48.3 | -23.4
GTTCCTGGAAACGGGAAC (((((.(....).))))) | 50.7 | -40.9
GTTCGAGGAAACTTGAAC ((((.((....)).)))) | 44.5 | -32.4
GTTCGAGGAAACTTGAGC (.((.((....)).)).) | 29.9 | -20.3
GTTCGCGAAAGCGAAAC ((((((....))).))) | 55.3 | -12.6
GTTCGCGAAAGCGACAAC ((((((....)))..))) | 34.8 | -7.58
GTTCGCGAAAGCGCAAAC ((((((....)))..))) | 29 | -7.42
GTTCGCGAAAGCGGAAAC ((((((....)))..))) | 36.6 | -9.75
GTTCGCGGAAACACGAAC (((((.(....).))))) | 48.9 | -39.7

Sequence | Tm [1] [°C] | folding enthalpy [2] [kcal/mol]
GTTCGGGAAACCGAAC ((((((....)))))) | 61.1 | -38.1
GTTCGGGGAAACCCAAAC (((.(((....))).))) | 36 | -23.8
GTTCGGGGAAACCTGGAC ((.(.((....)).).)) | 36.8 | -20.2
GTTCGGGGAAACTCGAGC (.(((.(....).))).) | 35.9 | -19.7
GTTCGTCGAAAGACCAAC (((.(((....))).))) | 30.9 | -15.9
GTTCGTGAAAACGAAC ((((((....)))))) | 61.9 | -32
GTTCGTGGAAACGCGAAC (((((.(....).))))) | 55.3 | -41.3
GTTCTCCCGAAAGGGAAC (((..(((....)))))) | 30.6 | -9.91
GTTCTCCGAAAGGATAAC (((.(((....))).))) | 41.2 | -26.4
GTTCTCGAAAGAGAAC ((((((....)))))) | 61 | -35.2
GTTCTCGAAAGAGGCAAC ((((((....)))..))) | 26.6 | -9.31
GTTCTCGAAAGAGGGAAC ((((((....)))..))) | 31.4 | -17.6
GTTCTCGAAAGAGTGAAC ((((((....)))..))) | 29.4 | -14.7
GTTCTCGGAAACAAGAAC (((((.(....).))))) | 33.9 | -14.8
GTTCTCGGAAACGAAAAC (((.(((....))).))) | 29.3 | -20
GTTCTCGGAAACGGGAAC ((((.((....)).)))) | 51 | -41.3
GTTCTGCGAAAGCAAAAC (((.(((....))).))) | 38.4 | -16.7
GTTCTGGGAAACTGGAAC ((((..(....)..)))) | 34.8 | -31.9
GTTCTTCGAAAGAAAAAC (((.(((....))).))) | 25.4 | -12.6
GTTGAACGAAAGTTAAAC (((.(((....))).))) | 41.2 | -26.9
GTTGAAGCGAAAGCTAAC (((..(((....)))))) | 34.3 | -13.5
GTTGACGAAAGTCAAAC ((((((....))).))) | 51.3 | -13.9
GTTGACGAAAGTCCGAAC ((((((....)))..))) | 29 | -10.6
